Experiment: Inhibition of recombinant CAMK2 expressed in Sf9 cells after 20 mins
Method in brief: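 Baculovirus-expressed CaMKII from infected Sf9 cells (harvested day 3), purified on calmodulin affinity resin. Assayed in 25 mM Tris–HCl pH 7.5, 2 mM DTT, 10 mM MgCl₂, 0.1% CHAPS, 1 mM CaCl₂ with autocamtide-2 substrate, CaM and [γ-³³P]ATP (350–1500 cpm/pmol); 20 min, 30 °C. Reaction spotted onto P30 filtermat, washed with 75 mM phosphoric acid, counted by scintillation.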
Work on `COc1ccc(S(=O)(=O)N(CCO)c2ccccc2CN(C)C/C=C/c2ccc(Cl)cc2)cc1` yielded an IC50 of 1.6 µM. With `O=C(c1ccccc1)c1cc2cc(O)ccc2[nH]1` the IC50 was 10 µM. `O=C(c1ccc(F)cc1)c1cc2cc(O)ccc2[nH]1` showed an IC50 of over 10 µM. With `O=C(c1ccc(Cl)cc1)c1cc2cc(O)ccc2[nH]1` the IC50 was over 10 µM. For `Cc1ccc(C(=O)c2cc3cc(O)ccc3[nH]2)cc1`, the IC50 was 8.8 µM. For `COc1ccc(C(=O)c2cc3cc(O)ccc3[nH]2)cc1`, the IC50 was over 10 µM. For `O=C(c1ccc(OC(F)(F)F)cc1)c1cc2cc(O)ccc2[nH]1`, the IC50 was over 10 µM. Compound `O=C(c1ccc(-c2ccccc2)cc1)c1cc2cc(O)ccc2[nH]1` has an IC50 of 6.4 µM. In the case of `O=C(c1cc2cc(O)ccc2[nH]1)c1ccccc1Oc1ccccc1`, the IC50 is reported as 1.8 µM. With `O=C(c1cccc(Oc2ccccc2)c1)c1cc2cc(O)ccc2[nH]1` the IC50 was 1.7 µM. In the case of `O=C(c1ccc(Oc2ccccc2)cc1)c1cc2cc(O)ccc2[nH]1`, the IC50 is reported as 0.61 µM. Compound `O=C(c1ccc(Oc2ccccc2)cc1)c1cc2ccc(O)cc2[nH]1` has an IC50 of 2.3 µM. Compound `O=C(c1ccc(Oc2ccccc2)cc1)c1cc2ccccc2[nH]1` has an IC50 of 7.5 µM. In the case of `O=C(c1ccc(OC2CCCC2)cc1)c1cc2cc(O)ccc2[nH]1`, the IC50 is reported as 3.9 µM. With `O=C(c1ccc(OC2CCCCC2)cc1)c1cc2cc(O)ccc2[nH]1` the IC50 was 2.3 µM. For `O=C(c1ccc(OC2CCOC2)cc1)c1cc2cc(O)ccc2[nH]1` (stereo unspecified), the IC50 was 6.8 µM. For `O=C(c1ccc(OC2CCNCC2)cc1)c1cc2cc(O)ccc2[nH]1`, the IC50 was over 10 µM. Compound `CN1CCC(Oc2ccc(C(=O)c3cc4cc(O)ccc4[nH]3)cc2)CC1` has an IC50 of over 10 µM. Work on `CC(=O)N1CCC(Oc2ccc(C(=O)c3cc4cc(O)ccc4[nH]3)cc2)CC1` yielded an IC50 of 9.9 µM. `O=C(c1ccc(Oc2ccccc2)cc1)c1cc2cc(O)ccc2n1S(=O)(=O)c1ccccc1` showed an IC50 of over 10 µM. Compound `Cn1c(C(=O)c2ccc(Oc3ccccc3)cc2)cc2cc(O)ccc21` has an IC50 of 1.3 µM. For `O=C(c1ccc(Oc2ccccc2)cc1)c1cc2cc(O)ccc2n1CCO`, the IC50 was 1.9 µM. For `CCOC(=O)Cn1c(C(=O)c2ccc(Oc3ccccc3)cc2)cc2cc(O)ccc21`, the IC50 was 0.77 µM. Compound `O=C(O)Cn1c(C(=O)c2ccc(Oc3ccccc3)cc2)cc2cc(O)ccc21` has an IC50 of 1.8 µM. `O=C(c1ccc(Oc2ccccc2)cc1)c1cc2nc(O)ccc2[nH]1` showed an IC50 of over 10 µM. For `O=C(c1ccc(Oc2ccccc2)cc1)c1cc2cc(O)ncc2[nH]1`, the IC50 was 6.8 µM.
